From ChEMBL document CHEMBL1133698, “Novel ligands lacking a positive charge for the delta- and mu-opioid receptors” (J Med Chem, 2000) come the findings set out here.

Where a SMILES comes first, the peptide text is derived from it. Bridges are numbered along the chain shown (N, C = ends). [ ]: non-standard residue; d: D form. 2Nal = N[C@@H](Cc1ccc2ccccc2c1)C(=O)O; Dmt = Cc1cc(O)cc(C)c1C[C@H](N)C(=O)O; dOrn = NCCC[C@@H](N)C(=O)O

Assay [1] is filed under the species Cavia porcellus. Description: (§1) Antagonist activity was determined against the selective delta -agonist TAPP in the GPI (guinea pig ileum) assay. The assay is classed as functional. An outline of the steps: (§2)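 Guinea pig ileum, electrically evoked contractions. µ-Agonist TAPP IC50 measured with and without antagonist at a fixed 500 nM. Ke = a/(DR − 1) from the IC50 ratio. Mean of three to six determinations ± SEM.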

For assay [2], the species on record is Mus musculus. The assay can be described thus: Antagonist activity was determined against the selective delta -agonist DPDPE in the MVD (mouse vas deferens) assay. The assay is classed as functional. The method in brief:
(§3)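 Mouse vas deferens, electrically evoked contractions. DPDPE IC50 measured with and without a fixed antagonist concentration (50 to 4000 nM). Ke = a/(DR − 1), where DR is the ratio of agonist IC50 values. Mean of three to six determinations ± SEM.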

For the next assay, the target named is Mu-type opioid receptor (Rattus norvegicus, UniProt P33535). Description: Binding affinity was determined by displacement of [3H]- DAMGO at Opioid receptor mu 1 in rat brain membrane homogenates. In kind it is cell membranes. The method in brief: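 Rat brain membranes, [3H]DAMGO at 0.72 nM, 2 h at 25 °C. Enzyme inhibitor cocktail in buffer (bestatin 100 µM, captopril 1.0 µM, thiorphan 1.0 µM, Leu-Leu 100 µM). IC50 from log dose-displacement curves. Ki by Cheng-Prusoff using Kd 1.3 nM. Mean of three to six determinations ± SEM.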

The target in assay [3] is Delta-type opioid receptor (Rattus norvegicus, UniProt P33533). Description: Binding affinity was determined by displacement of [3H]- DSLET at Opioid receptor delta 1 in rat brain membrane homogenates. The assay is classed as cell membranes. The method in brief: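 Rat brain membranes, [3H]DSLET at 0.78 nM, 2 h at 25 °C, with a peptidase inhibitor cocktail in buffer. Poorly soluble peptides dissolved in DMSO, diluted in buffer, filtered, and concentration set by optical density. IC50 from log dose-displacement curves. Ki by Cheng-Prusoff with Kd 2.6 nM. Mean of three to six determinations ± SEM.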

Assay [4] is filed under the species Cavia porcellus. Described as §1. In kind it is functional, organism-based. The method in brief:
as §2

The species entered for assay [5] is Mus musculus. The assay can be described thus: Antagonist activity was determined against the selective delta -agonist DPDPE by inhibition of electrically evoked contractions of the mouse vas deferens. The assay is classed as functional. The method in brief: as §3

Mu-type opioid receptor, sequence (P33535 whole entry, looked up): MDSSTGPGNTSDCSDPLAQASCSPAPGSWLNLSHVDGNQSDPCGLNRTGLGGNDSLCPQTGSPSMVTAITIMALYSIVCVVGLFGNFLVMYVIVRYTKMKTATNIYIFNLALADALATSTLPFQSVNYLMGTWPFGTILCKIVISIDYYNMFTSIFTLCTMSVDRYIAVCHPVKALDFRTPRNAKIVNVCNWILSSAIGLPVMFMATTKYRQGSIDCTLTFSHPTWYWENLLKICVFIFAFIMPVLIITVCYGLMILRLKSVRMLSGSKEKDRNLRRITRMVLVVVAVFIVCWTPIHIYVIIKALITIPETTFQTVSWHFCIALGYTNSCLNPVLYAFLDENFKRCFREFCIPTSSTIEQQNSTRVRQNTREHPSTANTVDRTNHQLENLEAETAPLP
Delta-type opioid receptor, sequence (P33533 whole entry, looked up): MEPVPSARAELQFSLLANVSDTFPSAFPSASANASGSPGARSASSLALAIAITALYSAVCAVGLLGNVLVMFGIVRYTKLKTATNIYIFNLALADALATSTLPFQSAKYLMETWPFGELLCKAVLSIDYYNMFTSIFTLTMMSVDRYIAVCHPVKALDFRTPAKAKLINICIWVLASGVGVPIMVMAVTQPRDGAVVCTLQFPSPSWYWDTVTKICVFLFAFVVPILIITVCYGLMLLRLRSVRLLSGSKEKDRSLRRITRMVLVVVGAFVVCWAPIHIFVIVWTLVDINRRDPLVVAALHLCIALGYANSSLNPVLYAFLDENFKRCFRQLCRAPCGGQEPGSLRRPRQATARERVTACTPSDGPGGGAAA

In general, Ki refers to the dissociation constant of the complex between target and ligand, obtained from inhibition or displacement. A lower Ki goes with a stronger hold on the target. Consider `Cc1cc(O)cc(C)c1CCC(=O)N[C@@H]1CCCNC(=O)CNC(=O)[C@H]2CCCN2C(=O)[C@H](Cc2ccc3ccccc3c2)NC1=O`, for which the figures for the Ke in the assay listed under Cavia porcellus [1] and in the assay filed under Mus musculus [2] were 237 nM and 121 nM, respectively. The figures for the Ki (on Mu-type opioid receptor; in assay [3]) were 450 nM and 109 nM, respectively.
As to `C[C@@H](O)[C@@H]1NC(=O)[C@H](Cc2ccc(O)cc2)NC(=O)[C@@H](Cc2c[nH]c3ccccc23)NC(=O)[C@H](Cc2cccc3ccccc23)NC(=O)[C@@H]2CCCN2C(=O)[C@H](Cc2ccccc2)NC1=O`, the Ke in the assay listed under Mus musculus [2] is on record as 128 nM. In addition, the Ki at Mu-type opioid receptor was over 10000 nM; in assay [3], 152 nM.
In the assay filed under Mus musculus [2], `C[C@@H](O)[C@@H]1NC(=O)[C@H](Cc2ccc(O)cc2)NC(=O)[C@@H](Cc2c[nH]c3ccccc23)NC(=O)[C@H](Cc2ccc3ccccc3c2)NC(=O)[C@@H]2CCCN2C(=O)[C@H](Cc2ccccc2)NC1=O` displayed a Ke of 2460 nM. For the same compound, the figures for the Ki (at Mu-type opioid receptor; in assay [3]) were over 10000 nM and 1070 nM, respectively.
On to `Cc1cc(O)cc(C)c1C[C@H](NC=O)C(=O)N[C@@H]1CCCNC(=O)CNC(=O)[C@H]2CCCN2C(=O)[C@H](Cc2ccc3ccccc3c2)NC1=O`, for which the results for the Ke in the assay listed under Cavia porcellus [1] and in the assay listed under Mus musculus [2] were 216 nM and 16.3 nM, respectively. Besides, the Ki stood at 218 nM on Mu-type opioid receptor and 32.8 nM in assay [3].
As a reminder, the IC50 is the midpoint of a concentration-inhibition curve. A low value points to greater potency in that assay. Regarding `Cc1cc(O)cc(C)c1C[C@H](N)C(=O)N[C@@H]1CCCNC(=O)CNC(=O)[C@H]2CCCN2C(=O)[C@H](Cc2ccc3ccccc3c2)NC1=O` (H-[Dmt][dOrn][2Nal][dP]G; lactam 2-C), the Ke in the assay filed under Mus musculus [2] was found to be 2.13 nM. Further, the Ki stood at 0.476 nM on Mu-type opioid receptor and 0.467 nM in assay [3]. The compound also gave an IC50 in the assay filed under Cavia porcellus [4] of 7.88 nM.
In turn, `C[C@@H](O)[C@@H]1NC(=O)[C@H](CC2CCCCC2)NC(=O)[C@@H](Cc2c[nH]c3ccccc23)NC(=O)[C@H](Cc2ccccc2)NC(=O)[C@@H]2CCCN2C(=O)[C@H](Cc2ccccc2)NC1=O` came in with a Ke in the assay listed under Mus musculus [2] of 202 nM. For the same compound, the Ki at Mu-type opioid receptor was over 10000 nM; in assay [3] it was 486 nM.
Take `C[C@@H](O)[C@@H]1NC(=O)[C@H](Cc2ccc(O)cc2)NC(=O)[C@@H](Cc2c[nH]c3ccccc23)NC(=O)[C@H](Cc2ccccc2)NC(=O)[C@@H]2CCCN2C(=O)[C@H](Cc2ccccc2)NC1=O` (cyclo(FPF[dW]YT)): the Ki is over 10000 nM at Mu-type opioid receptor and 759 nM in assay [3]. This compound also had a Ke in the assay filed under Mus musculus [5] of 238 nM.
